# The source made the active and inactive calls. The rule behind the calls is not given here.
# How the values were obtained:
# P388 = assay: Cytotoxicity against mouse P388 cells after 72 hrs by hemocytometer-based cell counting method; type: functional; settings: P388, 72 h, read-out: LD50 (the source's name)
# Summary of the method: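 P-388 mouse lymphoid leukemia cells grown in tissue culture with the nucleoside present; cytotoxicity expressed as the LD50 concentration in µg/mL.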
# Human alphaherpesvirus 1 = assay: Antiviral activity against Herpes simplex virus 1 HF assessed as inhibition of virus-induced cytopathogenicity; type: functional, organism-based
# Summary of the method: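 Cytopathogenic effect of HSV-1 strain HF was scored in infected cell cultures exposed to the nucleoside. The procedure was a modified Ehrlich method, as run in earlier work.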
Structure (SMILES),CC50 (P388) [µg/mL],Activity (Human alphaherpesvirus 1)
NC(=O)c1ncnn1[C@@H]1O[C@H](CO)[C@@H](N)[C@H]1O,> 100,inactive
N[C@H]1[C@@H](O)[C@H](n2cnc(C(=O)NO)n2)O[C@@H]1CO,> 100,inactive
N/C(=N/O)c1ncn([C@@H]2O[C@H](CO)[C@@H](N)[C@H]2O)n1,> 100,inactive
NNC(=O)c1ncn([C@@H]2O[C@H](CO)[C@@H](N)[C@H]2O)n1,> 100,inactive
N/N=C(/N)c1ncn([C@@H]2O[C@H](CO)[C@@H](N)[C@H]2O)n1,> 100,inactive
NC(=O)c1ncn([C@@H]2O[C@H](CO)[C@@H](N)[C@H]2O)n1,> 100,inactive
